# Tests used:
# Format in all cases: functional
# Rattus norvegicus [1] = assay: Antiallergic activity against passive cutaneous anaphylaxis (PCA) in male Sprague-Dawley rats after 10.0 mg/kg oral administration;p<0.1
# Procedure, shortened: (§1)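 IgE antiserum raised in male Sprague-Dawley rats (ca. 200 g) by immunization with Ascaris suum extract (2 then 0.2 mg protein), bled 2 weeks after the second dose. Recipients got 0.05 mL diluted antiserum intracutaneously on the back. Blued area (product of two diameters) was read at 30 min.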
# Rattus norvegicus [2] = assay: Antiallergic activity against passive cutaneous anaphylaxis (PCA) in male Sprague-Dawley rats after 3.0 mg/kg oral administration;not statistically significant; procedure, shortened: as §1
# Rattus norvegicus [3] = assay: Inhibition of passive cutaneous anaphylaxis in male Sprague-Dawley rats following 10 mg/kg p.o. administration.; conditions: route oral; procedure, shortened: as §1
# Rattus norvegicus [4] = assay: Antiallergic activity against passive cutaneous anaphylaxis (PCA) in male Sprague-Dawley rats after 3.0 mg/kg oral administration;p<0.1.; procedure, shortened: as §1
# Rattus norvegicus [5] = assay: Inhibition of passive cutaneous anaphylaxis in male Sprague-Dawley rats following 1 mg/kg p.o. administration; Not significant.; conditions: route oral; procedure, shortened: as §1
# Rattus norvegicus [6] = assay: Antiallergic activity against passive cutaneous anaphylaxis (PCA) in male Sprague-Dawley rats after 3.0 mg/kg oral administration;p<0.1; procedure, shortened: as §1
# Rattus norvegicus [7] = assay: Antiallergic activity against passive cutaneous anaphylaxis (PCA) in male Sprague-Dawley rats after 1.0 mg/kg oral administration;p<0.1; procedure, shortened: as §1
# Rattus norvegicus [8] = assay: Antiallergic activity against passive cutaneous anaphylaxis (PCA) in male Sprague-Dawley rats after 0.3 mg/kg oral administration; procedure, shortened: as §1
# Rattus norvegicus [9] = assay: Antiallergic activity against passive cutaneous anaphylaxis (PCA) in male Sprague-Dawley rats after 3.0 mg/kg oral administration; procedure, shortened: as §1
# Rattus norvegicus [10] = assay: Antiallergic activity against passive cutaneous anaphylaxis (PCA) in male Sprague-Dawley rats after 0.3 mg/kg oral administration;p<0.1; procedure, shortened: as §1
# Rattus norvegicus [11] = assay: Inhibition of passive cutaneous anaphylaxis in male Sprague-Dawley rats following 0.3 mg/kg p.o. administration; Not significant.; conditions: route oral; procedure, shortened: as §1
smiles,measurement,setting,value
Cc1ccc(-c2cc(Cl)cc(C(=O)Nc3nn[nH]n3)n2)cc1C,inhibition in vivo at 10 mg/kg,Rattus norvegicus [1],58%
same,inhibition in vivo at 3 mg/kg,Rattus norvegicus [2],32%
CCCc1cc(C(=O)Nc2nn[nH]n2)nc(-c2ccccc2)c1,inhibition in vivo at 10 mg/kg,Rattus norvegicus [3],85%
same,inhibition in vivo at 3 mg/kg,Rattus norvegicus [4],22%
Cc1cc(C(=O)Nc2nn[nH]n2)nc(-c2cccc(N)c2)c1,inhibition in vivo at 1 mg/kg,Rattus norvegicus [5],29%
same,inhibition in vivo at 3 mg/kg,Rattus norvegicus [6],50%
COc1cc(C(=O)Nc2nn[nH]n2)nc(-c2ccc(OC)c(OC)c2)c1,inhibition in vivo at 1 mg/kg,Rattus norvegicus [5],18%
same,inhibition in vivo at 10 mg/kg,Rattus norvegicus [3],51%
same,inhibition in vivo at 3 mg/kg,Rattus norvegicus [6],62%
CCCOc1cc(C(=O)Nc2nn[nH]n2)nc(-c2ccccc2)c1,inhibition in vivo at 1 mg/kg,Rattus norvegicus [7],27%
same,inhibition in vivo at 0.3 mg/kg,Rattus norvegicus [8],0%
same,inhibition in vivo at 3 mg/kg,Rattus norvegicus [9],100%
O=C(Nc1nn[nH]n1)c1cccc(-c2ccccc2)n1,inhibition in vivo at 1 mg/kg,Rattus norvegicus [7],36%
same,inhibition in vivo at 10 mg/kg,Rattus norvegicus [3],81%
same,inhibition in vivo at 3 mg/kg,Rattus norvegicus [9],74%
COc1cc(C(=O)Nc2nn[nH]n2)nc(-c2ccc(N)cc2)c1,inhibition in vivo at 1 mg/kg,Rattus norvegicus [7],50%
same,inhibition in vivo at 0.3 mg/kg,Rattus norvegicus [10],12%
Nc1cccc(-c2cccc(C(=O)Nc3nn[nH]n3)n2)c1,inhibition in vivo at 10 mg/kg,Rattus norvegicus [1],57%
same,inhibition in vivo at 3 mg/kg,Rattus norvegicus [9],0%
COc1cc(C(=O)Nc2nn[nH]n2)nc(-c2cccc(N)c2)c1,inhibition in vivo at 10 mg/kg,Rattus norvegicus [1],58%
same,inhibition in vivo at 1 mg/kg,Rattus norvegicus [7],27%
same,inhibition in vivo at 3 mg/kg,Rattus norvegicus [9],41%
COc1ccc(-c2cc(C)cc(C(=O)Nc3nn[nH]n3)n2)cc1,inhibition in vivo at 10 mg/kg,Rattus norvegicus [1],52%
same,inhibition in vivo at 3 mg/kg,Rattus norvegicus [9],43%
CCCCc1ccc(-c2cc(C)cc(C(=O)Nc3nn[nH]n3)n2)cc1,inhibition in vivo at 1 mg/kg,Rattus norvegicus [7],42%
same,inhibition in vivo at 0.3 mg/kg,Rattus norvegicus [11],17%
same,inhibition in vivo at 3 mg/kg,Rattus norvegicus [9],67%
CCc1ccc(-c2cc(C)cc(C(=O)Nc3nn[nH]n3)n2)cc1,inhibition in vivo at 10 mg/kg,Rattus norvegicus [3],100%
same,inhibition in vivo at 3 mg/kg,Rattus norvegicus [4],35%
COc1cc(C(=O)Nc2nn[nH]n2)nc(-c2ccc(C(C)(C)C)cc2)c1,inhibition in vivo at 1 mg/kg,Rattus norvegicus [5],29%
same,inhibition in vivo at 3 mg/kg,Rattus norvegicus [6],68%
O=C(Nc1nn[nH]n1)c1cc(Cl)cc(-c2ccc(Cl)cc2)n1,inhibition in vivo at 10 mg/kg,Rattus norvegicus [1],63%
same,inhibition in vivo at 3 mg/kg,Rattus norvegicus [9],11%
